A word on the IC50: it is the concentration that gives 50% inhibition. What is called inhibition is the drop in the measured response relative to a control, in per cent.

“And” between values parts separate entries of the source, which are not always exact repeats. Identical values can stand only once. Like-named read-outs stand apart in the source and are kept apart here. Marks after values point to notes of the source that are not given here.

The values below come from PMC2695835 (Bioorganic & medicinal chemistry, 2009).

In test [1] the target is T1, GIVA cPLA2 (Homo sapiens, UniProt P47712).
T1 sequence (P47712 1-749): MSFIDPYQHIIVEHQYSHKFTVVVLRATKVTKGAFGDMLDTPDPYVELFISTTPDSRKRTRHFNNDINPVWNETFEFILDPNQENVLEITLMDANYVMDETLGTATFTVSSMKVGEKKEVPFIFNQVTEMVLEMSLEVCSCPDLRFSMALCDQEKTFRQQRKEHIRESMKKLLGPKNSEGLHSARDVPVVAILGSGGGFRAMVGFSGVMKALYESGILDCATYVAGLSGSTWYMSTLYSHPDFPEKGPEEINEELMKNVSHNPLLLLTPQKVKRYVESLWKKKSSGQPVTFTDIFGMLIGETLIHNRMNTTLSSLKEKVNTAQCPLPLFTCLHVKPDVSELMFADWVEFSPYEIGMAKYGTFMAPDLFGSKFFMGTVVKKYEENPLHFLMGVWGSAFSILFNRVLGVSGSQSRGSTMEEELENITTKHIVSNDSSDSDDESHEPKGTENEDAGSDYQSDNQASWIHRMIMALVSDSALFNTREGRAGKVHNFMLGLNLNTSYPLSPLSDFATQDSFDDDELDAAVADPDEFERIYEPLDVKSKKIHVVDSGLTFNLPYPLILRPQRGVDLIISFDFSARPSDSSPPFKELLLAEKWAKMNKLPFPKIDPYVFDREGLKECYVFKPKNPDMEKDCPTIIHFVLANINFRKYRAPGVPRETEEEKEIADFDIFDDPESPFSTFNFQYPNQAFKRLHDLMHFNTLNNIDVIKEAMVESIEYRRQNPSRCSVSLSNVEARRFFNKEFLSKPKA
To be noted: reference 2-oxoamide inhibitors; ref [15]; cited from earlier work.

A further test deals with T2, GVIA iPLA2 (Homo sapiens, UniProt O60733).
T2 sequence (O60733 1-806): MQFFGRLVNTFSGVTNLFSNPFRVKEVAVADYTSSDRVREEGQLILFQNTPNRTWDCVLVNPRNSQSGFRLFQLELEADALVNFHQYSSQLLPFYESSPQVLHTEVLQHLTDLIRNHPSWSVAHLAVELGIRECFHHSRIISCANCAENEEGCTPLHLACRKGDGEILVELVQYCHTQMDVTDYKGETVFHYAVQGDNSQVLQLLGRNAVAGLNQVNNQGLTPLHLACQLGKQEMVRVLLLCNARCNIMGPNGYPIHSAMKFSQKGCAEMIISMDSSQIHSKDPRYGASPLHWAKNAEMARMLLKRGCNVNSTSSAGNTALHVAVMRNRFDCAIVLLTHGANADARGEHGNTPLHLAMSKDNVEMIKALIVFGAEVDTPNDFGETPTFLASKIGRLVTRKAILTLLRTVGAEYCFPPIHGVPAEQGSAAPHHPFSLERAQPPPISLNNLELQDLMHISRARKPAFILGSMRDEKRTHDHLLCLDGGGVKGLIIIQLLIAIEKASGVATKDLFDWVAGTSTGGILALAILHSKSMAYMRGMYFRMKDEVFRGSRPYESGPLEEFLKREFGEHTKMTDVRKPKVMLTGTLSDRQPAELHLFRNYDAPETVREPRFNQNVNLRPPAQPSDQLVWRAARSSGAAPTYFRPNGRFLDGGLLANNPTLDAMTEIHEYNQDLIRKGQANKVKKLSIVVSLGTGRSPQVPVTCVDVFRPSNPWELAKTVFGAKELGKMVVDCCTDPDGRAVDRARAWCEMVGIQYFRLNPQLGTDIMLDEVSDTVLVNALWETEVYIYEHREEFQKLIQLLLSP
To be noted: reference 2-oxoamide inhibitors; ref [15]; cited from earlier work.

Test [2] addresses T1, GIVA cPLA2. Kind of test: In vitro GIVA cPLA2 inhibition, mixed micellar modified Dole assay. The class given is biochemical. To be noted: mole fraction of inhibitor in total substrate interface required to inhibit the enzyme by 50%; mixed micelles.
The next test concerns RAW 264.7 macrophages. The class given is cell-based. The conditions noted are these: Mus musculus; for IC50: RAW264.7, read-out: IC50 for the inhibition of arachidonic acid release, RAW 264.7 cells stimulated with Kdo2-Lipid A, concentration for half maximal inhibition of the maximum inhibition observed; for inhibition at 25 µM: RAW264.7, read-out: AA Release Inhibition (%). A digest of the protocol:
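Mouse RAW 264.7 macrophages were grown in DMEM with 10% FBS, 2 mM glutamine, penicillin/streptomycin and non-essential amino acids at 37 °C in 5% CO2. Cells were seeded at 2 × 10^6 per well and left to adhere overnight. Test compound (25 μM) was added 30 min before Kdo2-Lipid A, and supernatants were collected 1 h later. AA was extracted, quantified by HPLC-MS and normalized to cell number by DNA quantitation.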

As to `CCCCCCCCCCCCCCC(=O)C(=O)NCCCC(=O)CO` [AX006], the “GIVA cPLA2 XI(50)” value on GIVA cPLA2 [1] was 0.024 mole fraction and 0.024 ± 0.015 ^b mole fraction.

With `CCCCCCCCCCCCCCC(=O)C(=O)NCCCC(=O)COCC` [AX048], the “GVIA iPLA2 XI(50)” value at GVIA iPLA2 was 0.027 ± 0.009 ^b mole fraction. The “GIVA cPLA2 XI(50)” value at GIVA cPLA2 [1] is listed as 0.022 ± 0.009 ^b mole fraction.

Consider `CCCCCCCCCCCCCCC(=O)C(=O)N[C@@H](CCCC)C(=O)NCC(=O)OC` [Compound 4a, (S)-Methyl 2-(2-(2-oxohexadecanamido)hexanamido)acetate], for which, on GIVA cPLA2 [2], the “GIVA cPLA2 XI(50)” value came to 0.021 ± 0.009 mole fraction.

As to `CCCCCCCCCCCCCCC(=O)C(=O)N[C@H](C(=O)NCC(=O)OC(C)(C)C)C(C)C` [Compound 8b, (S)-tert-Butyl 2-(3-methyl-2-(2-oxohexadecanamido)butanamido)acetate], the “GIVA cPLA2 XI(50)” value at GIVA cPLA2 [2] turned out to be 0.028 ± 0.015 mole fraction.

Take `CCCCCCCCCCCCCCC(=O)C(=O)N[C@@H](CCCC)C(=O)NCC(=O)O` [Compound 9a, (S)-2-(2-(2-Oxohexadecanamido)hexanamido)acetic acid]: on GIVA cPLA2 [2], the “GIVA cPLA2 XI(50)” value turned out to be 0.035 ± 0.014 mole fraction.

Turning to `CCCCCCCCCCCCCCC(=O)C(=O)N[C@H](C(=O)NCC(=O)O)C(C)C` [Compound 9b, (S)-2-(3-Methyl-2-(2-oxohexadecanamido)butanamido)acetic acid], the “GIVA cPLA2 XI(50)” value at GIVA cPLA2 [2] is 0.061 ± 0.017 mole fraction.

As to `CCCCCCCCCCCCCCC(=O)C(=O)N[C@@H](CCCC)COCC(=O)O` [Compound 18, (S)-2-(2-(2-oxohexadecanamido)hexyloxy)acetic acid], the “GIVA cPLA2 XI(50)” value at GIVA cPLA2 [2] was 0.017 mole fraction and 0.017 ± 0.002 mole fraction. The IC50 in the test on RAW 264.7 macrophages was around 2 µM.

For `CCCCCCCCCCCCCCC(=O)C(=O)NCCCC(=O)O` [Compound 19], in the test on RAW 264.7 macrophages, the inhibition at 25 µM is 52 ± 5% and the concentration for half-maximal inhibition (IC50) was around 25 µM.

As to `CCCCCCCCCCC(=O)C(=O)N[C@@H](CCCC)CCC(=O)O` [Compound 20], in the test with RAW 264.7 macrophages, the inhibition at 25 µM was 56 ± 6% and the IC50 came out at 10 µM.

Consider `CCCCCCCCCCC(=O)C(=O)N[C@@H](CCCC)C(=O)O` [Compound 21], for which the inhibition at 25 µM with RAW 264.7 macrophages stood at 27 ± 6%.

Consider `CCCCCCCCCCCCCCC(=O)C(=O)N[C@H](CCC(=O)O)CC(C)C` [Compound 25], for which the inhibition at 25 µM in the test on RAW 264.7 macrophages stood at 62 ± 5%.

In the case of `CCCCCCCCCCCCCCC(=O)C(=O)N[C@@H](CCCC)CCC(=O)O` [Compound 26], the inhibition at 25 µM in the test with RAW 264.7 macrophages stood at 79 ± 0.5%.

Turning to `CCCCCCCCCCCCCCC(=O)C(=O)N[C@H](/C=C/C=C/C(=O)O)CCCC` [Compound 28], the inhibition at 25 µM with RAW 264.7 macrophages amounted to 6 ± 10%.

For `CCCCCCCCCCCCCCC(=O)C(=O)N[C@H](/C=C/C(=O)O)CCCC` [Compound 30], in the test on RAW 264.7 macrophages, the inhibition at 25 µM is 74 ± 8% and the 50% inhibitory concentration (IC50) was around 25 µM.

As for `CCCCCCCCCCCCCCC(=O)C(=O)N[C@H](/C=C/C(=O)OCC)CCCC` [Compound 33], the inhibition at 25 µM in the test with RAW 264.7 macrophages was determined as 16 ± 6%.

On to `CCCCCCCCCCCCCCC(=O)C(=O)NCCCCC(=O)OC(C)(C)C` [Compound 34], for which the inhibition at 25 µM with RAW 264.7 macrophages was found to be 11 ± 6%.

On to `CCCCCCCCCCCCCCC(=O)C(=O)N[C@@H](CCCC)CCCC(=O)O` [Compound 35], for which, in the test on RAW 264.7 macrophages, the inhibition at 25 µM came to 59 ± 4% and the 50% inhibitory concentration (IC50) came to 7 µM.

On to `CCCCCCCCCCCCCCC(=O)C(=O)NCC(=O)OC` [Compound 37], for which the inhibition at 25 µM in the test with RAW 264.7 macrophages is 30 ± 2%.
